How the values were obtained:
Assay type in all cases: functional
Klebsiella pneumoniae [1] = assay: Antibacterial activity against Klebsiella pneumoniae D 11750/08 after 24 hrs by microdilution broth method; conditions: D 11750/08, 24 h
Outline: (§1)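 Mueller-Hinton broth microdilution (modified M07-A07), pH 7.4 (±0.2). Compounds dissolved in DMSO, tested at final 500 to 0.49 µmol/L. Inoculum in sterile water matched to 0.5 McFarland. Incubated in the dark, humid atmosphere, 35 °C, read at 24 and 48 h visually and at 540 nm. MIC taken as ≥95% growth reduction (IC95) versus control.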

Escherichia coli [2] = assay: Antibacterial activity against Escherichia coli CCM4517 after 48 hrs by microdilution broth method; conditions: CCM4517, 48 h; outline: as §1
Staphylococcus aureus [3] = assay: Antibacterial activity against methicillin-resistant Staphylococcus aureus H 5996/08 after 24 hrs by microdilution broth method; conditions: H 5996/08, 24 h
Klebsiella pneumoniae [4] = assay: Antibacterial activity against ESBL-positive Klebsiella pneumoniae J 14368/08 after 48 hrs by microdilution broth method; conditions: J 14368/08, 48 h; outline: as §1
Pichia kudriavzevii [5] = assay: Antifungal activity against Candida krusei E28 after 24 hrs by microdilution broth method; conditions: E28, 24 h
Outline: (§2)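 CLSI M27-A3 broth microdilution in RPMI 1640 with glutamine, buffered to pH 7.0 with MOPS; DMSO diluent. Yeast inoculum 5 × 10^3 ± 0.2 CFU/mL. Moulds grown on Sabouraud agar 3–10 days before spore harvest, final inoculum 0.5-5 × 10^4 CFU/mL, checked in a Bürker chamber. Incubated dark, humid, 35 °C, read at 24 and 48 h visually and at 540 nm. MIC taken as ≥80% (yeasts) or ≥50% (filamentous) growth reduction versus control.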

Mycobacterium kansasii [6] = assay: Antimycobacterial activity against Mycobacterium kansasii 6509/96 after 7 days; conditions: 6509/96, 168 h
Outline: (§3)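 Šula's semisynthetic medium micromethod at 37 °C, read after 7, 14 and 21 days. The 1.0 McFarland suspension was diluted 10^-4. MIC determined. 6509/96 is a clinical isolate.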

Staphylococcus aureus [7] = assay: Antibacterial activity against methicillin-resistant Staphylococcus aureus H 5996/08 after 48 hrs by microdilution broth method; conditions: H 5996/08, 48 h
Candida albicans [8] = assay: Antifungal activity against Candida albicans ATCC 44859 after 24 hrs by microdilution broth method; conditions: ATCC 44859, 24 h; outline: as §2
Escherichia coli [9] = assay: Antibacterial activity against Escherichia coli CCM4517 after 24 hrs by microdilution broth method; conditions: CCM4517, 24 h; outline: as §1
[10] = test system: Trichophyton mentagrophytes; assay: Antifungal activity against Trichophyton mentagrophytes 445 after 24 hrs by microdilution broth method; conditions: Trichophyton mentagrophytes, 445, 24 h
Enterococcus sp. [11] = assay: Antibacterial activity against Enterococcus sp. J 14365/08 after 24 hrs by microdilution broth method; conditions: J 14365/08, 24 h; outline: as §1
[12] = test system: Staphylococcus epidermidis; assay: Antibacterial activity against Staphylococcus epidermidis H 6966/08 after 48 hrs by microdilution broth method; conditions: H 6966/08, 48 h; outline: as §1
Aspergillus fumigatus [13] = assay: Antifungal activity against Aspergillus fumigatus 231 after 48 hrs by microdilution broth method; conditions: Aspergillus fumigatus, 231, 48 h; outline: as §2
Pseudomonas aeruginosa [14] = assay: Antibacterial activity against Pseudomonas aeruginosa CCM 1961 after 24 hrs by microdilution broth method; conditions: CCM 1961, 24 h; outline: as §1
Candida tropicalis [15] = assay: Antifungal activity against Candida tropicalis 156 after 48 hrs by microdilution broth method; conditions: Candida tropicalis, 156, 48 h; outline: as §2
Klebsiella pneumoniae [16] = assay: Antibacterial activity against ESBL-positive Klebsiella pneumoniae J 14368/08 after 24 hrs by microdilution broth method; conditions: J 14368/08, 24 h; outline: as §1
Mycobacterium kansasii [17] = assay: Antimycobacterial activity against Mycobacterium kansasii 6509/96 after 21 days; conditions: 6509/96, 504 h; outline: as §3
Pseudomonas aeruginosa [18] = assay: Antibacterial activity against Pseudomonas aeruginosa CCM 1961 after 48 hrs by microdilution broth method; conditions: CCM 1961, 48 h; outline: as §1
[19] = test system: Staphylococcus epidermidis; assay: Antibacterial activity against Staphylococcus epidermidis H 6966/08 after 24 hrs by microdilution broth method; conditions: H 6966/08, 24 h; outline: as §1
Enterococcus sp. [20] = assay: Antibacterial activity against Enterococcus sp. J 14365/08 after 48 hrs by microdilution broth method; conditions: J 14365/08, 48 h; outline: as §1
Pichia kudriavzevii [21] = assay: Antifungal activity against Candida krusei E28 after 48 hrs by microdilution broth method; conditions: E28, 48 h; outline: as §2
Nakaseomyces glabratus [22] = assay: Antifungal activity against Candida glabrata 20/I after 24 hrs by microdilution broth method; outline: as §2
Aspergillus fumigatus [23] = assay: Antifungal activity against Aspergillus fumigatus 231 after 24 hrs by microdilution broth method; conditions: Aspergillus fumigatus, 231, 24 h; outline: as §2
Mycobacterium kansasii [24] = assay: Antimycobacterial activity against Mycobacterium kansasii 235/80 after 14 days; conditions: 235/80, 336 h; outline: as §3
Nakaseomyces glabratus [25] = assay: Antifungal activity against Candida glabrata 20/I after 48 hrs by microdilution broth method; outline: as §2
Candida tropicalis [26] = assay: Antifungal activity against Candida tropicalis 156 after 24 hrs by microdilution broth method; conditions: Candida tropicalis, 156, 24 h; outline: as §2
Mycobacterium kansasii [27] = assay: Antimycobacterial activity against Mycobacterium kansasii 235/80 after 21 days; conditions: 235/80, 504 h; outline: as §3
Staphylococcus aureus [28] = assay: Antibacterial activity against Staphylococcus aureus CCM 4516/08 after 24 hrs by microdilution broth method; conditions: CCM 4516/08, 24 h
[29] = test system: Mycobacterium tuberculosis; assay: Antimycobacterial activity against Mycobacterium tuberculosis H37Rv 331/88 after 14 days; conditions: H37Rv 331/88, 336 h
Staphylococcus aureus [30] = assay: Antibacterial activity against Staphylococcus aureus CCM 4516/08 after 48 hrs by microdilution broth method; conditions: CCM 4516/08, 48 h
Mycobacterium avium [31] = assay: Antimycobacterial activity against Mycobacterium avium 330/80 after 14 days; conditions: 330/80, 336 h
Trichosporon asahii [32] = assay: Antifungal activity against Trichosporon asahii 1188 after 48 hrs by microdilution broth method; conditions: Trichosporon asahii, 1188, 48 h; outline: as §2
Mycobacterium avium [33] = assay: Antimycobacterial activity against Mycobacterium avium 330/80 after 21 days; conditions: 330/80, 504 h
[34] = test system: Mycobacterium tuberculosis; assay: Antimycobacterial activity against Mycobacterium tuberculosis H37Rv 331/88 after 21 days; conditions: H37Rv 331/88, 504 h
Mycobacterium kansasii [35] = assay: Antimycobacterial activity against Mycobacterium kansasii 235/80 after 7 days; conditions: 235/80, 168 h; outline: as §3
Lichtheimia corymbifera [36] = assay: Antifungal activity against Absidia corymbifera 272 after 48 hrs by microdilution broth method; conditions: Lichtheimia corymbifera, 272, 48 h; outline: as §2
Klebsiella pneumoniae [37] = assay: Antibacterial activity against Klebsiella pneumoniae D 11750/08 after 48 hrs by microdilution broth method; conditions: D 11750/08, 48 h; outline: as §1
Trichosporon asahii [38] = assay: Antifungal activity against Trichosporon asahii 1188 after 24 hrs by microdilution broth method; conditions: Trichosporon asahii, 1188, 24 h; outline: as §2
Mycobacterium kansasii [39] = assay: Antimycobacterial activity against Mycobacterium kansasii 6509/96 after 14 days; conditions: 6509/96, 336 h; outline: as §3
Candida albicans [40] = assay: Antifungal activity against Candida albicans ATCC 44859 after 48 hrs by microdilution broth method; conditions: ATCC 44859, 48 h; outline: as §2
Lichtheimia corymbifera [41] = assay: Antifungal activity against Absidia corymbifera 272 after 24 hrs by microdilution broth method; conditions: Lichtheimia corymbifera, 272, 24 h; outline: as §2
[42] = test system: Trichophyton mentagrophytes; assay: Antifungal activity against Trichophyton mentagrophytes 445 after 48 hrs by microdilution broth method; conditions: Trichophyton mentagrophytes, 445, 48 h

Measured: MIC

O=C(Nc1ccc([N+](=O)[O-])cc1)c1ccc([N+](=O)[O-])cc1O
8 µM: [29] | Mycobacterium kansasii [35]
31.2 µM: Staphylococcus aureus [3] | Staphylococcus aureus [7]
62.5 µM: [12] | [19] | Staphylococcus aureus [28] | Staphylococcus aureus [30] | Mycobacterium avium [31] | Mycobacterium avium [33]
16 µM: Mycobacterium kansasii [24] | [34]
32 µM: Mycobacterium kansasii [6] | Mycobacterium kansasii [17] | Mycobacterium kansasii [27] | Mycobacterium kansasii [39]
500 µM: Klebsiella pneumoniae [1] | Escherichia coli [9] | Enterococcus sp. [11] | Pseudomonas aeruginosa [14] | Klebsiella pneumoniae [16]
> 500 µM: all other assays above

O=C(Nc1cccc(I)c1)c1cc([N+](=O)[O-])ccc1O
32 µM: Mycobacterium kansasii [6] | Mycobacterium kansasii [24]
250 µM: Enterococcus sp. [11] | Aspergillus fumigatus [13] | Aspergillus fumigatus [23] | Trichosporon asahii [38]
62.5 µM: Mycobacterium kansasii [17] | Mycobacterium kansasii [27] | Mycobacterium kansasii [39]
500 µM: Pichia kudriavzevii [5] | Candida albicans [8] | Candida tropicalis [15] | Pichia kudriavzevii [21] | Nakaseomyces glabratus [22] | Nakaseomyces glabratus [25] | Candida tropicalis [26] | Trichosporon asahii [32] | Lichtheimia corymbifera [41]
31.2 µM: Staphylococcus aureus [3] | Staphylococcus aureus [7] | [12] | [19] | Staphylococcus aureus [28] | Staphylococcus aureus [30]
16 µM: [29] | [34] | Mycobacterium kansasii [35]
125 µM: [10] | Mycobacterium avium [31] | Mycobacterium avium [33] | [42]
> 500 µM: all other assays above

O=C(Nc1cccc(Br)c1)c1cc([N+](=O)[O-])ccc1O
62.5 µM: Staphylococcus aureus [7] | Mycobacterium kansasii [17] | Mycobacterium kansasii [24] | Mycobacterium kansasii [27] | Staphylococcus aureus [30] | Mycobacterium kansasii [39]
32 µM: Mycobacterium kansasii [6] | Mycobacterium kansasii [35]
31.2 µM: Staphylococcus aureus [3] | [19] | Staphylococcus aureus [28]
125 µM: Mycobacterium avium [31]
250 µM: [10] | [12] | Mycobacterium avium [33] | [42]
16 µM: [29] | [34]
500 µM: Pichia kudriavzevii [5] | Enterococcus sp. [11] | Aspergillus fumigatus [13] | Aspergillus fumigatus [23] | Trichosporon asahii [32] | Lichtheimia corymbifera [36] | Trichosporon asahii [38] | Lichtheimia corymbifera [41]
> 500 µM: all other assays above
